Among the data in ChEMBL document CHEMBL1142696, “Design and synthesis of melanocortin peptides with candidacidal and anti-TNF-alpha properties” (2005) are Inhibition values, retold here.

One assay concerns PBMC. The experiment in a line: Inhibition of tumor necrosis factor alpha release by endotoxin stimulated human peripheral blood mononuclear cells at 1e-4 M. Type of assay: functional. Put shortly: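 Human PBMC from five normal donors, isolated by Ficoll-Hypaque density centrifugation, washed in PBS and kept in RPMI 1640 with HEPES, glutamine, 10% FCS and penicillin/streptomycin. Cells at 2.5 × 10^5 per well were held 24 h at 37 °C, 5% CO2 with E. coli 055:B5 endotoxin 1 ng/mL plus peptide 10^-4 M. Supernatant TNF-α measured by immunoassay; % inhibition versus saline control, mean ± SD.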

Another assay has as its system Candida albicans. The experiment in a line: Inhibition of Candida albicans colony forming units (CFU) at 1e-4 M compound. Format: functional. An outline of the steps: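 Six C. albicans isolates (five clinical, ATCC 24433), grown 48 h at 32 °C in Sabouraud-dextrose broth, washed and held in distilled water. 1 × 10^6 cells exposed to peptide at 10^-4 M final, 2 h at 37 °C; water controls. Diluted, plated on blood agar for 48 h at 37 °C, colonies counted manually. Kill = 100 − (test CFU/control CFU × 100). Triplicates, two independent experiments.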

Non-standard residues stand in square brackets, D forms with d. Residues, ends and D or L forms follow the SMILES beside them. d2Nal = N[C@H](Cc1ccc2ccccc2c1)C(=O)O

As usually defined, the Inhibition is the relative decrease from the control value, in per cent. Lower therefore signals a response near the control. On to `CC(C)[C@H](NC(=O)[C@H](Cc1ccccc1)NC(=O)[C@H](CCCCN)NC(=O)CNC(=O)[C@H](Cc1c[nH]c2ccccc12)NC(=O)[C@H](CCCN=C(N)N)NC(=O)[C@@H](Cc1ccc2ccccc2c1)NC(=O)[C@H](C)N)C(N)=O`, for which the results for the Inhibition in the assay on PBMC and in the assay with Candida albicans were less than 10% and 62.8%, respectively.

For `NC(=O)[C@H](Cc1c[nH]c2ccccc12)NC(=O)[C@H](CCCN=C(N)N)NC(=O)[C@@H](Cc1ccc2ccccc2c1)NC(=O)[C@@H](N)Cc1c[nH]cn1`, the Inhibition with PBMC is on record as 13.9%; with Candida albicans it was 43%.

Consider `CC(C)[C@H](NC(=O)[C@H](Cc1ccccc1)NC(=O)[C@H](CCCCN)NC(=O)CNC(=O)[C@H](Cc1c[nH]c2ccccc12)NC(=O)[C@H](C)NC(=O)[C@@H](Cc1ccc2ccccc2c1)NC(=O)[C@@H](N)Cc1c[nH]cn1)C(N)=O`, for which the results for the Inhibition in the assay with PBMC and in the assay on Candida albicans were 23% and 95.7%, respectively.

As for `CC(C)[C@H](NC(=O)[C@H](Cc1ccccc1)NC(=O)[C@H](CCCCN)NC(=O)CNC(=O)[C@H](C)NC(=O)[C@H](CCCN=C(N)N)NC(=O)[C@@H](Cc1ccc2ccccc2c1)NC(=O)[C@@H](N)Cc1c[nH]cn1)C(N)=O`, the figures for the Inhibition in the assay on PBMC and in the assay with Candida albicans were 18.1% and 24.9%, respectively.

With `CC(C)[C@H](NC(=O)[C@H](Cc1ccccc1)NC(=O)[C@H](CCCCN)NC(=O)CNC(=O)[C@H](Cc1c[nH]c2ccccc12)NC(=O)[C@H](CCCN=C(N)N)NC(=O)[C@H](N)Cc1ccc2ccccc2c1)C(N)=O`, the Inhibition in the assay with PBMC is recorded as less than 10%; with Candida albicans it was 51.4%.

Turning to `CC(C)[C@H](NC(=O)[C@H](Cc1ccccc1)NC(=O)[C@H](CCCCN)NC(=O)CN)C(N)=O` (H-GKFV-NH2), the Inhibition with PBMC is reported as less than 10%; in the assay with Candida albicans, 5%.

Regarding `CC(C)[C@H](NC(=O)[C@H](Cc1ccccc1)NC(=O)[C@H](CCCCN)NC(=O)CNC(=O)[C@H](Cc1c[nH]c2ccccc12)NC(=O)[C@H](CCCN=C(N)N)NC(=O)[C@H](C)NC(=O)[C@@H](N)Cc1c[nH]cn1)C(N)=O` (H-HARWGKFV-NH2), the values for the Inhibition in the assay with PBMC and with Candida albicans were less than 10% and 49.9%, respectively.

`CC(C)[C@H](NC(=O)[C@H](Cc1ccccc1)NC(=O)[C@H](CCCCN)NC(=O)CNC(=O)[C@H](Cc1c[nH]c2ccccc12)NC(=O)[C@H](CCCNC(=N)N)NC(=O)[C@H](Cc1ccccc1)NC(=O)[C@@H](N)Cc1cnc[nH]1)C(N)=O` (H-HFRWGKFV-NH2): the figures for the Inhibition with PBMC and in the assay on Candida albicans were less than 10% and 90.8%, respectively.

With `CC(C)[C@H](NC(=O)[C@@H]1CCCN1C(=O)[C@H](CCCCN)NC(=O)CNC(=O)[C@H](Cc1c[nH]c2ccccc12)NC(=O)[C@H](CCCN=C(N)N)NC(=O)[C@H](Cc1ccccc1)NC(=O)[C@@H](N)Cc1c[nH]cn1)C(N)=O` (H-HFRWGKPV-NH2), the Inhibition with PBMC was determined as 12.3%; in the assay with Candida albicans, 59.4%.

Consider `CC(C)[C@H](NC(=O)[C@H](Cc1ccccc1)NC(=O)[C@H](CCCCN)NC(=O)CNC(=O)[C@H](Cc1c[nH]c2ccccc12)NC(=O)[C@H](CCCN=C(N)N)NC(=O)[C@@H](Cc1ccc2ccccc2c1)NC(=O)[C@@H](N)Cc1c[nH]cn1)C(N)=O` (H-H[d2Nal]RWGKFV-NH2), for which the Inhibition in the assay with PBMC is listed as 18.7%; in the assay on Candida albicans it was 99.8%.

As for `CC(C)[C@H](NC(=O)[C@@H]1CCCN1C(=O)[C@H](CCCCN)NC(=O)CNC(=O)[C@H](Cc1c[nH]c2ccccc12)NC(=O)[C@H](CCCN=C(N)N)NC(=O)[C@@H](Cc1ccc2ccccc2c1)NC(=O)[C@@H](N)Cc1c[nH]cn1)C(N)=O` (H-H[d2Nal]RWGKPV-NH2), the Inhibition in the assay with PBMC stood at 41.8%; in the assay with Candida albicans it was 95.3%.

Take `CC(C)[C@H](NC(=O)[C@H](Cc1ccccc1)NC(=O)[C@@H](N)CCCCN)C(N)=O` (H-Lys-Phe-Val-NH2): the values for the Inhibition with PBMC and with Candida albicans were less than 10% and 2.7%, respectively.

For the compound `CC(C)[C@H](NC(=O)[C@H](Cc1ccccc1)NC(=O)[C@H](CCCCN)NC(=O)CNC(=O)[C@H](Cc1c[nH]c2ccccc12)NC(=O)[C@@H](N)CCCN=C(N)N)C(N)=O` (H-RWGKFV-NH2), the Inhibition in the assay with PBMC is given as less than 10%; in the assay on Candida albicans, 19.3%.

Regarding `CC(C)[C@H](NC(=O)[C@H](Cc1ccccc1)NC(=O)[C@H](CCCCN)NC(=O)CNC(=O)[C@@H](N)Cc1c[nH]c2ccccc12)C(N)=O` (H-WGKFV-NH2), the Inhibition in the assay on PBMC was less than 10%; with Candida albicans, 5.7%.
